According to ChEMBL document CHEMBL1800059, “Spiroindane based amides as potent and selective MC4R agonists for the treatment of obesity” (Bioorg Med Chem Lett, 2010):
Calls of active or inactive are those of the source. The rule behind the calls is not given here.

Key:
Melanocortin receptor 4 [1] = target: T1, Melanocortin receptor 4 (Homo sapiens, UniProt P32245); assay: Agonist activity at human MC4R expressed in CHO cells assessed as increase of alpha-MSH-stimulated cAMP release pretreated for 10 mins before alpha-MSH challenge measured after 40 mins relative to alpha-MSH; assay type: functional, cell-based
In short: (§1)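 Each value is the mean of at least three repeat measurements. Functional read-outs give EC50 with % maximal activation.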

Rattus norvegicus [2] = assay: Antiobesity activity in wild type 14 days diet-induced obese rat model assessed as reduction in body weight at 10 mg/kg, po BID; assay type: functional, organism-based; design: dose 10 mg/kg
Melanocortin receptor 4 [3] = target: T1, Melanocortin receptor 4; assay: Agonist activity at human MC4R expressed in CHO cells assessed as increase of alpha-MSH-stimulated cAMP release pretreated for 10 mins before alpha-MSH challenge measured after 40 mins; assay type: functional, cell-based; in short: as §1
[4] = Agonist activity at human MC1bR expressed in CHO cells assessed as increase of alpha-MSH-stimulated cAMP release pretreated for 10 mins before alpha-MSH challenge measured after 40 mins; assay type: functional, cell-based; in short: as §1
[5] = Agonist activity at human MC1bR expressed in CHO cells assessed as increase of alpha-MSH-stimulated cAMP release pretreated for 10 mins before alpha-MSH challenge measured after 40 mins relative to alpha-MSH; assay type: functional; in short: as §1
[6] = Oral bioavailability in Sprague-Dawley rat at 4 mg/kg; assay type: ADME, organism-based; settings: in vivo
[7] = Clearance in Sprague-Dawley rat at 1 mg/kg, iv and 4 mg/kg, po; assay type: ADME, organism-based; settings: in vivo
[8] = Volume of distribution at steady state in Sprague-Dawley rat at 1 mg/kg, iv and 4 mg/kg, po; assay type: ADME, organism-based; settings: in vivo, read-out: Vdss
[9] = Half life in Sprague-Dawley rat at 1 mg/kg, iv and 4 mg/kg, po; assay type: ADME, organism-based; settings: in vivo
Rattus norvegicus [10] = assay: Dose-normalized AUC in Sprague-Dawley rat at 1 mg/kg, iv and 4 mg/kg, po; assay type: ADME, organism-based; settings: in vivo
Melanocortin receptor 4 [11] = target: T1, Melanocortin receptor 4; assay: Displacement of [125I]-NDP-R-MSH from human MC4R expressed in CHO cells after 1.5 hrs by scintillation counting; assay type: cell-based; in short: as §1
Mus musculus [12] = assay: Antiobesity activity in MC4R/3R knockout diet-induced obese mouse model assessed as reduction in food intake at 10 mg/kg, po; assay type: functional, organism-based; design: dose 10 mg/kg
In short: (§2)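 Wild-type and MC4R/3R knockout mice received a single oral dose of 10 mg/kg, with a vehicle-dosed group for each genotype. Food intake and body weight change were measured against vehicle.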

Mus musculus [13] = assay: Antiobesity activity in wild type diet-induced obese mouse model assessed as reduction in food intake at 10 mg/kg, po; assay type: functional, organism-based; design: dose 10 mg/kg; in short: as §2
Mus musculus [14] = assay: Antiobesity activity in MC4R/3R knockout diet-induced obese mouse model assessed as reduction in body weight at 10 mg/kg, po; assay type: functional, organism-based; design: dose 10 mg/kg; in short: as §2
Mus musculus [15] = assay: Antiobesity activity in wild type diet-induced obese mouse model assessed as reduction in body weight at 10 mg/kg, po; assay type: functional, organism-based; design: dose 10 mg/kg; in short: as §2
Rattus norvegicus [16] = assay: Antiobesity activity in wild type 14 days diet-induced obese rat model assessed as reduction in body weight at 6 mg/kg, po BID; assay type: functional, organism-based; design: dose 6 mg/kg
In short: (§3)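 Diet-induced obese rats were dosed orally twice daily for 14 days at 2, 6 or 20 mpk. Vehicle and orally dosed positive-control groups were included. Body weight was recorded daily and expressed as change in grams.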

Rattus norvegicus [17] = assay: Antiobesity activity in wild type 14 days diet-induced obese rat model assessed as reduction in body weight at 20 mg/kg, po BID; assay type: functional, organism-based; design: dose 20 mg/kg; in short: as §3
Melanocortin receptor 3 = Melanocortin receptor 3 (Mus musculus, UniProt P33033); assay: Agonist activity at mouse MC3 receptor; assay type: functional
Melanocortin receptor 3, sequence (P33033 whole entry): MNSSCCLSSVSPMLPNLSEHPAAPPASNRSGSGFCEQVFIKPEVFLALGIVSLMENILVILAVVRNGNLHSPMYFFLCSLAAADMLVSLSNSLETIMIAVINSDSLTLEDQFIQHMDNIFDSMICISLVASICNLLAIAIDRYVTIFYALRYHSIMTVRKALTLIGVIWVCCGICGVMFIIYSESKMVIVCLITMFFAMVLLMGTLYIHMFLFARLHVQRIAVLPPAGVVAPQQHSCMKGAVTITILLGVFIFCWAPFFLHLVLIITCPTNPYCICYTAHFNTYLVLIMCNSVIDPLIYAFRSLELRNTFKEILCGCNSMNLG

T1 sequence (P32245 whole entry): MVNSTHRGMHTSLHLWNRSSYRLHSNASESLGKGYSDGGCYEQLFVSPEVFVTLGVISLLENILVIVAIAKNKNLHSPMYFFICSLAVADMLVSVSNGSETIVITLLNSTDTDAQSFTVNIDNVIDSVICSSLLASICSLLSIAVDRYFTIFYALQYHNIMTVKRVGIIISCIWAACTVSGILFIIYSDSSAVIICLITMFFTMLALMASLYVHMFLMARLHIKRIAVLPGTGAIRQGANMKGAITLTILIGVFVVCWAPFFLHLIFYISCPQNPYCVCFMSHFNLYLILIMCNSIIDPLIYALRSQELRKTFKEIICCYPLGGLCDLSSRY

In the case of CC[C@H](NC(C)=O)c1cc(Cl)ccc1C1CCN(C(=O)[C@@H]2CN(C(C)(C)C)C[C@H]2c2ccc(F)cc2F)CC1, the Activity (Melanocortin receptor 4 [1]) is reported as 97% and the Activity (Rattus norvegicus [2]) is reported as “Active”.
Compound CC(=O)N(C)C(C)(C)[C@@H]1CC2(CCN(C(=O)[C@@H]3CN(C(C)(C)C)C[C@H]3c3ccc(F)cc3F)CC2)c2cc(Cl)c(C)cc21 has an EC50 (Melanocortin receptor 4 [3]) of 2.1 nM, an Activity (Melanocortin receptor 4 [1]) of 112% and an EC50 [4] of 494 nM. The Activity [5] was 35%, the bioavailability [6] was 22% and the clearance [7] was 9.1 mL/min/kg. For the same compound, the Vd [8] was 10.4 L/kg, the half-life [9] was 15.1 h and the AUC/dose (Rattus norvegicus [10]) was 0.83 µM·h/mg/kg. It also gave an IC50 (Melanocortin receptor 4 [11]) of 8.5 nM.
In the case of Cc1cc2c(cc1Cl)C1(CCN(C(=O)[C@@H]3CN(C(C)(C)C)C[C@H]3c3ccc(F)cc3F)CC1)C[C@@H]2C(C)(C)C(=O)N(C)C, the EC50 (Melanocortin receptor 4 [3]) is reported as 0.87 nM, the Activity (Melanocortin receptor 4 [1]) is reported as 108% and the EC50 [4] is reported as 255 nM. For the same compound, the Activity [5] was 92%, the bioavailability [6] was 24% and the clearance [7] was 17.2 mL/min/kg. The Vd [8] was 6.95 L/kg, the half-life [9] was 5.14 h and the AUC/dose (Rattus norvegicus [10]) was 0.39 µM·h/mg/kg. For the same compound, the IC50 (Melanocortin receptor 4 [11]) was 0.71 nM.
CC(=O)NC(C)(C)[C@@H]1CC2(CCN(C(=O)[C@@H]3CN(C(C)(C)C)C[C@H]3c3ccc(F)cc3F)CC2)c2cc(Cl)c(C)cc21 showed an EC50 (Melanocortin receptor 4 [3]) of 4.6 nM, an Activity (Melanocortin receptor 4 [1]) of 109% and an EC50 [4] of 1020 nM. The Activity [5] was 25%, the Activity (Mus musculus [12]) was “inactive” and the Activity (Mus musculus [13]) was “Active”. For the same compound, the Activity (Mus musculus [14]) was “inactive”, the Activity (Mus musculus [15]) was “Active” and the Activity (Rattus norvegicus [16]) was “Active”. The Activity (Rattus norvegicus [17]) was “Active” and the EC50 (Melanocortin receptor 3) was 1700 nM.
